Reference: ChEMBL document CHEMBL1136568 (Bioorg Med Chem Lett, 2003)
pIC50, pKi: −log10 of the molar value.

Experiments:
[1] = biological target: T1, Inosine-5'-monophosphate dehydrogenase 2 (Homo sapiens, UniProt P12268); experiment: Inhibition of human inosine monophosphate dehydrogenase IMPDH II
How it was run: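 Human type II IMPDH expressed in and purified from E. coli, used at 40 nM. Buffer: 0.1 M Tris, 0.1 M KCl, 3 mM EDTA, pH 8.0, with 400 µM IMP and 2 mM DTT. Compounds were added from DMSO to a final 2.5% DMSO. NAD (400 µM final) started the reaction. After 2 h at 25°C, NADH was read at 340 nm. IC50 came from a four-parameter logistic fit.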

[2] = biological target: T2, Inosine-5'-monophosphate dehydrogenase 1 (Homo sapiens, UniProt P20839); experiment: Inhibitory activity against inosine monophosphate dehydrogenase IMPDH type I
Target sequence in this assay (P20839 whole entry): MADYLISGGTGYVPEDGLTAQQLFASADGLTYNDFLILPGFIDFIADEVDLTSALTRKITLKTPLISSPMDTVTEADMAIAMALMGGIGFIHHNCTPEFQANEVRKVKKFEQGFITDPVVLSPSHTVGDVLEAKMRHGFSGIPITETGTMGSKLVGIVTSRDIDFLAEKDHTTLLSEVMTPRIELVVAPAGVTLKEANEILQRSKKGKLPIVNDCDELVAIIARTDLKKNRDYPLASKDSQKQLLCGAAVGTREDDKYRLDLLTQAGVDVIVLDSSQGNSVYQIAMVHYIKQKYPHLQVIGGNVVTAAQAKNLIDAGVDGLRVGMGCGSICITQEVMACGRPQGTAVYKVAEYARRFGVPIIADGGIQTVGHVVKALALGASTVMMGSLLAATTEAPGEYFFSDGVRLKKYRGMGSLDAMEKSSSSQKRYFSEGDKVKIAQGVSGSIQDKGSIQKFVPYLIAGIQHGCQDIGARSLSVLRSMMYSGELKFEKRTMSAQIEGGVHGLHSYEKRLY

[3] = biological target: T2, Inosine-5'-monophosphate dehydrogenase 1; experiment: Ratio of IC50(Type I) to IC50(Type II)
Target sequence in this assay (P20839 2-514 limits assumed): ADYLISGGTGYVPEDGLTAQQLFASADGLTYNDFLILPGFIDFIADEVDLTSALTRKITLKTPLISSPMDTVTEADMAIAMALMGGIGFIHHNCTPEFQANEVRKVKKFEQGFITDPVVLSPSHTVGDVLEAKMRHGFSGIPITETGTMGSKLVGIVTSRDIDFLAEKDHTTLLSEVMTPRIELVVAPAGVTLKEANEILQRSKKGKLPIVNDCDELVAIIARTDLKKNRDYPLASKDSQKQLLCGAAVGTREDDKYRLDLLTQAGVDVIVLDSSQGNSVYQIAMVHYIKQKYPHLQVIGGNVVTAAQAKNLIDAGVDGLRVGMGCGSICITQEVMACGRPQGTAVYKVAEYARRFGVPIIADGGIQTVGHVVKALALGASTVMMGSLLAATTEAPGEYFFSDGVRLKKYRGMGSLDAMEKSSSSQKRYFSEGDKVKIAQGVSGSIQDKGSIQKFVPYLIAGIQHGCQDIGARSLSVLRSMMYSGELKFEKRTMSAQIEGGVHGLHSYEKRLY

[4] = tested on: CCRF-CEM; experiment: Inhibitory activity against CEM cell proliferation; assay type: functional, cell-based; details: Homo sapiens
[5] = biological target: T1, Inosine-5'-monophosphate dehydrogenase 2; experiment: Inhibitory activity against IMPDH II with respect to IMP and NAD

Row | pIC50 [1] | SMILES | also measured
1 | 6.80 | COc1cc2nc(-c3cccc(C(=O)O)c3)cc(O)c2cc1-c1cnco1 | –
2 | > 8.30 | COc1cc2nc(-c3ccc(C)c(C)c3)cc(O)c2cc1-c1cnco1 | pIC50 [2]: 7.08; Ratio [3]: > 17; pIC50 [4]: 6.39
3 | > 8.30 | COc1ccc(-c2cc(O)c3cc(-c4cnco4)c(OC)cc3n2)cc1 | pIC50 [2]: 7.05; Ratio [3]: > 18; pIC50 [4]: 6.43
4 | – | COc1c(C)c2c(c(O)c1C/C=C(\C)CCC(=O)O)C(=O)OC2 [MYCOPHENOLIC ACID] | pIC50 [2]: 7.26
5 | > 8.30 | COc1cc2nc(-c3ccc(C)cc3)cc(O)c2cc1-c1cnco1 | pIC50 [2]: 7.34; Ratio [3]: > 9; pIC50 [4]: 6.25
6 | 6.80 | COc1cc2nc(-c3cccc(S(C)(=O)=O)c3)cc(O)c2cc1-c1cnco1 | –
7 | < 5.00 | COc1cc2nc(C(C)(C)C)cc(O)c2cc1-c1cnco1 | –
8 | 6.96 | COc1cc2nc(C)cc(O)c2cc1-c1cnco1 | –
9 | 7.47 | COc1cc2nc(-c3cscn3)cc(O)c2cc1-c1cnco1 | –
10 | 7.66 | COc1cc2nc(-c3cccc(Br)c3)cc(O)c2cc1-c1cnco1 | –
11 | 7.34 | COc1cc2nc(-c3ccncc3)cc(O)c2cc1-c1cnco1 | –
12 | 7.15 | COc1cc2nc(-c3cccnc3)cc(O)c2cc1-c1cnco1 | –
13 | – | COc1cc(NC(=O)Nc2cccc(C)c2)ccc1-c1cnco1 | pIC50 [2]: 7.26; Ratio [3]: 2.9; pIC50 [4]: 6.49
14 | 8.05 | COc1cc2nc(-c3ccsc3)cc(O)c2cc1-c1cnco1 | pIC50 [2]: 7.26; Ratio [3]: 6; pIC50 [4]: 6.47
15 | 7.74 | COc1cc2nc(-c3cccc(O)c3)cc(O)c2cc1-c1cnco1 | –
16 | 7.19 | COc1cc2nc(-c3ccccc3)c(C)c(O)c2cc1-c1cnco1 | –
17 | 8.30 | COc1cc2nc(-c3ccc(Br)cc3)cc(O)c2cc1-c1cnco1 | –
18 | 6.52 | COc1cc2nccc(O)c2cc1-c1cnco1 | –
19 | < 6.00 | COc1cc2nc(-c3ccc(C(=O)O)cc3)cc(O)c2cc1-c1cnco1 | –
20 | 7.37 | COc1cc2nc(-c3ccccn3)cc(O)c2cc1-c1cnco1 | –
21 | 7.20 | COc1cc2nc(-c3cccs3)cc(O)c2cc1-c1cnco1 | –
22 | 7.49 | COc1cc2nc(-c3ccoc3)cc(O)c2cc1-c1cnco1 | –
23 | 6.74 | COc1cc2nc(Cc3ccccc3)cc(O)c2cc1-c1cnco1 | –
24 | 6.70 | COc1cc2nc(N(C)C)cc(O)c2cc1-c1cnco1 | –
25 | 6.66 | CNc1cc(O)c2cc(-c3cnco3)c(OC)cc2n1 | –
26 | 7.54 | COc1cc2nc(-c3cc(C)ccc3C)cc(O)c2cc1-c1cnco1 | –
27 | 8.30 | COc1cc2nc(-c3cccc(C)c3)cc(O)c2cc1-c1cnco1 | pIC50 [2]: 6.82; Ratio [3]: 30; pIC50 [4]: 5.96
28 | 7.37 | COc1cc2nc(-c3ccc(O)cc3)cc(O)c2cc1-c1cnco1 | –
29 | 7.19 | COc1cc2nc(-c3ccccc3C)cc(O)c2cc1-c1cnco1 | –
30 | 7.72 | COc1cc2nc(-c3ccc(C)c(Br)c3)cc(O)c2cc1-c1cnco1 | –

Row | SMILES | pIC50 [1] | also measured
31 | COc1cc2nc(-c3ccccc3)cc(O)c2cc1-c1cnco1 | 8.10 | pIC50 [2]: 7.00; Ratio [3]: 12; pIC50 [4]: 6.16; pKi [5]: 8.15
